Screening results from PubChem.
The list is not random: actives were taken first. Their share in the collection is about 0.19%.
Bcl-W Bim block: disrupts Bim peptide binding to human Bcl-W. Q92843. bead-based flow cytometry. inhibition, % at 10 µM. 190,000 compounds, 0.02% hits;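 note: 0% = bound tracer without compound and 100% = peptide blocker; higher means less fluorescent Bim peptide bound to Bcl-W beads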
Bim-Bfl-1: human Bim-Bfl-1 interaction inhibition. Q16548. Bead-based flow cytometry, Bim-Bfl-1 binding inhibition. inhibition, % at 10 µM. 190,000 compounds, 0.12% hits. AID 1008;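 note: 0% = wells without compound plus tracer and 100% = blocker peptide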
Biofilm kill mix: mixtures killing C. albicans biofilm; inhibition, % at 7.6 µM; C. albicans biofilm persisters + clotrimazole, fluorescence viability; primary screen in compound mixtures of four per well; AID 1242; 120,000 compounds, 0.02% hits;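 active = inhibition above 30.3% in the primary screen of four-compound pools, then above 30% when the compound was retested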;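 note: compounds exposed to preformed 24 h biofilms for 48 h; 0% = untreated biofilm control and 100% = clotrimazole plus chlorhexidine kill blank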
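Incubation: 24 h biofilm formation, then 48 h compound exposure, 37 °C | Material: C. albicans biofilms | Buffer or medium: RPMI/MOPS medium, pH 7.0 | Measured by: 2-h Alamar Blue fluorescence, 535/590 nm excitation/emission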
Bim-Bcl-XL: disrupts Bim peptide binding to human Bcl-XL; Q07817; bead flow cytometry, fluorescence; inhibition, % at 10 µM; 190,000 compounds, 0.04% hits
Bcl-B Bim block: inhibitors of Bim-Bcl-B interaction, human; bead-based flow cytometry, Bim peptide-Bcl-B binding; Q9HD36; AID 951; inhibition, % at 10 µM; 190,000 compounds, 0.073% hits;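 note: 0% = tracer peptide without compound and 100% = reference inhibitor peptide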
Target sequence (Q9HD36 whole entry, looked up): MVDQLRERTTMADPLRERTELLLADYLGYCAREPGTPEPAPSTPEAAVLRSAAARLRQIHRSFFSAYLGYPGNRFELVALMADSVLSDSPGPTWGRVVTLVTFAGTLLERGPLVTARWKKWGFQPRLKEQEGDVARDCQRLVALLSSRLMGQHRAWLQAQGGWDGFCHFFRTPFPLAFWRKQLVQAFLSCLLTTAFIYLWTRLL
Bim-Bcl-2: human Bim-Bcl-2 interaction inhibition. P10415. 190,000 compounds, 0.06% hits. Bead-based flow cytometry, Bim peptide-Bcl-2 binding. inhibition, % at 10 µM. AID 950; in the data active = inhibition above about 40%;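 note: 0% = no compound wells with probe peptide and 100% = reference peptide inhibitor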
An asterisk follows results filed as active. Cut-off read from the data, not from the text of the source, unless noted: active = inhibition above about 40%.

How did O=[N+]([O-])c1cccc(CN2CCN(Cc3ccc(Br)cc3)CC2)c1 do in these assays?
Bcl-W Bim block: 3; Bim-Bfl-1: -2; Biofilm kill mix: 13; Bim-Bcl-XL: 0; Bcl-B Bim block: -2; Bim-Bcl-2: 0

What do the screens show for `CN1CCN(c2ccc(N)cc2)CC1`?
Bcl-W Bim block: 23; Bim-Bfl-1: 15; Bim-Bcl-XL: 19; Bcl-B Bim block: 61*; Bim-Bcl-2: 10

Results for CN(C)c1ccc(C=C2C(=O)NC(=O)NC2=O)cc1[N+](=O)[O-] ?
Bcl-W Bim block: 16; Bim-Bfl-1: 48*; Biofilm kill mix: 13; Bim-Bcl-XL: 5; Bcl-B Bim block: 7; Bim-Bcl-2: 13

Results for O=C1NC(=O)C(=Cc2ccc(-c3cc(Cl)ccc3[N+](=O)[O-])o2)C(=O)N1 ?
Bcl-W Bim block: 8; Bim-Bfl-1: 45*; Biofilm kill mix: 7; Bim-Bcl-XL: -2; Bcl-B Bim block: 3; Bim-Bcl-2: 9

Results for CN(C)c1ccc(C=C2C(=O)NC(=S)NC2=O)cc1[N+](=O)[O-] ?
Bcl-W Bim block: -3; Bim-Bfl-1: 0; Biofilm kill mix: 6; Bim-Bcl-XL: 0; Bcl-B Bim block: -4; Bim-Bcl-2: 1

How did [N-]=[N+]=NC1C[C@H](n2ccc(=O)[nH]c2=O)O[C@@H]1CO (some centres not stated) do in these assays?
Bcl-W Bim block: -2; Bim-Bfl-1: 0; Biofilm kill mix: -4; Bim-Bcl-XL: -2; Bcl-B Bim block: -4; Bim-Bcl-2: -2
